One compound from ChEMBL document CHEMBL4431316, “New 6-Aminoquinoxaline Derivatives with Neuroprotective Effect on Dopaminergic Neurons in Cellular and Animal Parkinson Disease Models” (J Med Chem, 2016) can be followed below.

Activity calls are given as the source filed them. No cut-off for these calls is given here.

Experiment [1] has as its system Mus musculus. The experiment can be described thus: Neuroprotective activity against MPTP-induced C57BL/6 mouse SN DA neuron toxicity model assessed as survival of Th immunopositive cells at 25 mg/kg/day, po bid pretreated for 3 days followed by MPTP challenge and further administration of compound up to day 11 by immunohistochemical analysis (reference value: 61 +/- 5%). The class given is functional. As to conditions: C57BL/6, po. The procedure, abridged: (§1)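 C57BL/6 mice given sub-chronic MPTP treatment. Test agent given per os twice daily (2x25 or 2x50 mg/kg/day) for 11 days. TH+ neurons counted in one hemisphere per mouse. Expressed as % of vehicle-treated mice, mean ± SEM, n=9-12.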

Experiment [2] concerns Mus musculus. The experiment can be described thus: Neuroprotective activity against MPTP-induced C57BL/6 mouse SN DA neuron toxicity model assessed as survival of Th immunopositive cells at 50 mg/kg/day, po bid pretreated for 3 days followed by MPTP challenge and further administration of compound up to day 11 by immunohistochemical analysis relative to control. It counts as functional. As to conditions: C57BL/6, po. The procedure, abridged:
as §1

The species entered for experiment [3] is Rattus norvegicus. The experiment can be described thus: Neuroprotective activity in Sprague-Dawley rat DA neuron death PD model assessed as survival of Th immunopositive cells treated at 10 to 50 uM in presence of GDNF for 10 days followed by deprivation of GDNF for next 5 days by immunofluorescence assay. The class given is functional. The procedure, abridged: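 Midbrain cultures kept with GDNF (20 ng/ml) for 10 days, then deprived of GDNF from 11 to 15 DIV, with test compound 10-50 µM. TH+ neurons counted and compared with cultures kept on GDNF to 15 DIV. P < 0.05 vs GDNF-treated and vs GDNF-deprived cultures.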

Experiment [4] relates to Mus musculus. The experiment is described as follows: Neuroprotective activity against MPTP-induced C57BL/6 mouse DA neuron toxicity model assessed as decrease in striatal DOPAC level at 50 mg/kg/day, po bid pretreated for 3 days followed by MPTP challenge and further administration of compound up to day 11 by HPLC method. It counts as functional, organism-based.
For experiment [5], the system named is Mus musculus. The experiment is described as follows: Neuroprotective activity against MPTP-induced C57BL/6 mouse DA neuron toxicity model assessed as restoration of striatal DA level at 50 mg/kg/day, po bid pretreated for 3 days followed by MPTP challenge and further administration of compound up to day 11 by HPLC method. The class given is functional, organism-based.

The test system of experiment [6] is Astrocyte. The experiment can be described thus: Neuroprotective activity in Sprague-Dawley rat astrocytes assessed as effect on vimentin positive cell density and morphology at 50 uM by fluorescence microscopic method. The class given is functional, cell-based. The procedure, abridged:
(§2)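 Midbrain cultures labelled for vimentin, a glial marker. Density and morphology of glial cells scored semi-quantitatively by fluorescence microscopy. Compounds tested at 10 and 50 µM, one at 100 µM; dbcAMP as reference.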

Experiment [7] concerns Mus musculus. The experiment can be described thus: Neuroprotective activity against MPTP-induced C57BL/6 mouse DA neuron toxicity model assessed as restoration of striatal HVA level at 25 mg/kg/day, po bid pretreated for 3 days followed by MPTP challenge and further administration of compound up to day 11 by HPLC method (reference value: 53 +/- 3%). The class given is functional.

Experiment [8] has as its system Mus musculus. The experiment can be described thus: Neuroprotective activity against MPTP-induced C57BL/6 mouse DA neuron toxicity model assessed as restoration of striatal HVA level at 50 mg/kg/day, po bid pretreated for 3 days followed by MPTP challenge and further administration of compound up to day 11 by HPLC method. The class given is functional, organism-based.

Experiment [9] can be described thus: Neuroprotective activity in Sprague-Dawley rat DA neuron death PD model assessed as survival of Th immunopositive cells at 50 uM after 10 days by immunofluorescence assay. The class given is functional. As to conditions: 240 h, read-out: Survival. The procedure, abridged: (§3)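 Midbrain cultures in which DA neurons die spontaneously and selectively through a mechanism involving immature astrocytes and calcium dyshomeostasis. Compounds were present for 10 days in vitro, screened at 50 µM (100 µM for one analog) and retested at 10 µM. dbcAMP 1 mM served as reference. Surviving TH+ neurons were counted and expressed as % of corresponding untreated control cultures.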

For experiment [10], the species on record is Rattus norvegicus. The experiment can be described thus: Neuroprotective activity in Sprague-Dawley rat DA neuron death PD model assessed as inhibition of calcium mobilization at 50 uM after 10 days in presence of RyR channel blocker dantrolene. The class given is functional. (Calcium flux is commonly read through the fluorescence of an indicator in the cells.)

The test system of experiment [11] is Mus musculus. The experiment is described as follows: Neuroprotective activity against MPTP-induced C57BL/6 mouse DA neuron toxicity model assessed as restoration of striatal DA level at 25 mg/kg/day, po bid pretreated for 3 days followed by MPTP challenge and further administration of compound up to day 11 by HPLC method (reference value: 28 +/- 2%). The class given is functional.

Experiment [12] has as its target T1, Amine oxidase [flavin-containing] B (Rattus norvegicus, UniProt P19643).
T1 sequence (P19643 whole entry): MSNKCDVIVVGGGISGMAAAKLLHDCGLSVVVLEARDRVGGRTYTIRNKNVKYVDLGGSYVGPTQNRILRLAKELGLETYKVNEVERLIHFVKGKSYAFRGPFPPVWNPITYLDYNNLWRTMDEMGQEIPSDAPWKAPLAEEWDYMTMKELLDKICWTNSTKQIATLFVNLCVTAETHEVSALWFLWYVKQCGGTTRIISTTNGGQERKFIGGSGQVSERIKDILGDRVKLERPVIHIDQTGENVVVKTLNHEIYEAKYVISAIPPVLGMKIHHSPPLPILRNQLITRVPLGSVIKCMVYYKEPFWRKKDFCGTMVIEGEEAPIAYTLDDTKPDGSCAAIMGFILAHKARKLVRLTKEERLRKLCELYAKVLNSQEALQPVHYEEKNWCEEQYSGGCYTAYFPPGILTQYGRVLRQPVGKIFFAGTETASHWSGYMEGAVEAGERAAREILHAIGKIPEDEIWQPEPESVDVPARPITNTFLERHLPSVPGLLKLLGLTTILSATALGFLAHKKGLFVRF
The experiment can be described thus: Inhibition of rat mitochondrial MAO-B using DAB as substrate incubated for 30 mins by HPLC analysis.

The species named for experiment [13] is Rattus norvegicus. The experiment is described as follows: Neuroprotective activity in Sprague-Dawley rat DA neuron death PD model assessed as increase in [2,5,6-3H]DA uptake at 10 to 50 uM after 10 days by liquid scintillation counting spectrometric analysis. The class given is functional. The procedure, abridged:
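Midbrain cultures in which DA neurons die spontaneously and selectively. Treated with test compound (10-50 µM) or dbcAMP (1 mM, reference) up to 10 DIV. Tritium-labeled DA uptake quantified as a marker of DA cell function and differentiation. Uptake rate per TH+ neuron also derived. *P < 0.05 vs control.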

For experiment [14], the system named is Astrocyte. The experiment can be described thus: Neuroprotective activity in Sprague-Dawley rat astrocytes assessed as effect on vimentin positive cell density and morphology at 10 uM by fluorescence microscopic method. It counts as functional, cell-based. The procedure, abridged: as §2
The species entered for experiment [15] is Rattus norvegicus. The experiment can be described thus: Neuroprotective activity in Sprague-Dawley rat DA neuron death PD model assessed as survival of Th immunopositive cells at 50 uM after 10 days in presence of anti-GDNF antibody by immunofluorescence assay. It counts as functional.
For experiment [16], the species on record is Rattus norvegicus. The experiment can be described thus: Antioxidant activity in Sprague-Dawley rat DA neuron assessed as reduction in ferrous iron-mediated neuron death at 5 uM. The class given is functional. The procedure, abridged:
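Midbrain cultures with DA cell death driven by a Fenton-type reaction, ferrous iron reacting with molecular oxygen in the medium (chronic oxidative stress). Test compound 1-10 µM; desferrioxamine 10 µM as positive control. Readout is DA neuron (TH+) survival. P < 0.05 vs control cultures.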

For experiment [17], the species on record is Rattus norvegicus. The experiment can be described thus: Neuroprotective activity in Sprague-Dawley rat DA neuron death PD model assessed as inhibition of calcium mobilization at 50 uM after 10 days in presence of L-type voltage gated calcium channel blocker nifedipine. The class given is functional.
Experiment [18] has as its system Astrocyte. The experiment is described as follows: Neuroprotective activity in Sprague-Dawley rat astrocytes assessed as [methyl-3H]thymidine incorporation at 10 to 50 uM after 8 days by liquid scintillation counting assay relative to control. It counts as functional. The procedure, abridged: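 Glial proliferation in midbrain cultures measured as [methyl-3H]-thymidine incorporation at 8 DIV, with test compound 10-50 µM. DbcAMP 1 mM as positive control. Expressed as % of control.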
On the technique in general: Dividing cells build labelled thymidine or BrdU into new DNA.

The species entered for experiment [19] is Rattus norvegicus. The experiment can be described thus: Neuritogenic activity in Sprague-Dawley rat DA neuron death PD model assessed as development of neurite network in Th immunopositive cells at 10 to 50 uM after 10 days by microscopic analysis relative to control. It counts as functional, cell-based. The procedure, abridged: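 Midbrain cultures treated or not with test compound (10-50 µM) for 10 DIV, then immunostained for TH. Neuritic network of TH+ neurons examined microscopically against control neurons. DbcAMP 1 mM as reference protective molecule.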

A short description of experiment [20]: Neuroprotective activity in Sprague-Dawley rat DA neuron death PD model assessed as survival of Th immunopositive cells at 10 uM after 10 days by immunofluorescence assay relative to control. The class given is functional. As to conditions: 240 h, read-out: Survival. The procedure, abridged: as §3
In experiment [21] the test system is Mus musculus. The experiment is described as follows: Neuroprotective activity against MPTP-induced C57BL/6 mouse DA neuron toxicity model assessed as reduction of striatal DA turnover at 25 mg/kg/day, po bid pretreated for 3 days followed by MPTP challenge and further administration of compound up to day 11 by HPLC method. It counts as functional. Set-up: scale not given: the % may be the effect or the level left.

With `Nc1ccc2ncc(-c3ccccc3)nc2c1`, the survival at 25 mg/kg/day in the experiment with Mus musculus [1] was found to be 78%. Besides, the survival at 50 mg/kg/day in the experiment with Mus musculus [2] stood at 91%. In addition, the result in the experiment filed under Rattus norvegicus [3], in the experiment on Mus musculus [4], in the experiment with Mus musculus [5], in the experiment with Mus musculus [8], in the experiment listed under Rattus norvegicus [13] and in the experiment filed under Rattus norvegicus [15] was Active. The result in the experiment listed under Rattus norvegicus [16] and in the experiment listed under Rattus norvegicus [19] was Active. In addition, the outcome in the experiment with Astrocyte [6] and in the experiment with Astrocyte [14] was inactive. Moreover, the Activity with Mus musculus [7] was found to be 64%; in the experiment on Mus musculus [11], 39%; with Astrocyte [18], 93.8%; in the experiment on Mus musculus [21], 36%. Also, in experiment [9], the viability at 50 µM worked out at 226%. Also, the inhibition entry in the experiment listed under Rattus norvegicus [10] was “inactive”. 513 µM corresponded to half-maximal inhibition in experiment [12] (IC50). The inhibition entry in the experiment filed under Rattus norvegicus [17] was “Active”. The viability at 10 µM in experiment [20] stood at 152%.
